Assay results published in ChEMBL document CHEMBL3272272, “Photoaffinity labeling of the angiotensin II receptor. 1. Synthesis and biological activities of the labeling peptides” (J Med Chem, 1978).
Non-standard residues stand in square brackets, D forms with d. Residues, ends and D or L forms follow the SMILES beside them. Phe(4-NO2) = N[C@@H](Cc1ccc([N+](=O)[O-])cc1)C(=O)O; Phe(3,5-I2,4-NH2) = Nc1c(I)cc(C[C@H](N)C(=O)O)cc1I; Phe(4-N3) = [N-]=[N+]=Nc1ccc(C[C@H](N)C(=O)O)cc1; Phe(4-N2+) = N#[N+]c1ccc(C[C@H](N)C(=O)O)cc1; Phe(4-NH2) = Nc1ccc(C[C@H](N)C(=O)O)cc1; Sar = CNCC(=O)O

Key:
Oryctolagus cuniculus [1] = organism: Oryctolagus cuniculus; test: Intrinsic activity at rabbit angiotensin […] receptor in aorta strips under exclusion of long wavelength UV light; type: tissue-based
Procedure, shortened: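 Intrinsic activity (αE) was determined with the rabbit aorta bioassay.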

Oryctolagus cuniculus [2] = organism: Oryctolagus cuniculus; test: Relative binding affinity at rabbit angiotensin […] receptor in aorta strips under exclusion of long wavelength UV light relative to control; type: tissue-based
[3] = Antagonist activity at rabbit angiotensin […] receptor in aorta strips under exclusion of long wavelength UV light; type: tissue-based; conditions: Oryctolagus cuniculus, read-out: pA2 (converted)
Oryctolagus cuniculus [4] = organism: Oryctolagus cuniculus; test: Agonist activity at rabbit angiotensin […] receptor in aorta strips assessed as peptide concentration required to produce 50% maximal response under exclusion of long wavelength UV light
Procedure, shortened: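 Rabbit aorta contractile bioassay. […]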

Structure (SMILES) | pD2 (Oryctolagus cuniculus [4]) | Intrinsic activity (Oryctolagus cuniculus [1]) | RBA (Oryctolagus cuniculus [2]) | Kb [3]
CNCC(=O)N[C@@H](CCCNC(=N)N)C(=O)N[C@H](C(=O)N[C@@H](Cc1ccc(O)cc1)C(=O)N[C@H](C(=O)N[C@@H](Cc1cnc[nH]1)C(=O)N1CCC[C@H]1C(=O)N[C@@H](Cc1cc(I)c(N)c(I)c1)C(=O)O)C(C)C)C(C)C | – | 0 | 118% | 0.501 nM
CNCC(=O)N[C@@H](CCCNC(=N)N)C(=O)N[C@H](C(=O)N[C@@H](Cc1ccc([N+]#N)cc1)C(=O)N[C@H](C(=O)N[C@@H](Cc1cnc[nH]1)C(=O)N1CCC[C@H]1C(=O)N[C@@H](Cc1ccccc1)C(=O)O)C(C)C)C(C)C (H-[Sar]RV[Phe(4-N2+)]VHPF-OH) | 7.05 | 1 | 0.66% | –
CNCC(=O)N[C@@H](CCCNC(=N)N)C(=O)N[C@H](C(=O)N[C@@H](Cc1ccc(N)cc1)C(=O)N[C@H](C(=O)N[C@@H](Cc1cnc[nH]1)C(=O)N1CCC[C@H]1C(=O)N[C@@H](Cc1ccccc1)C(=O)O)C(C)C)C(C)C (H-[Sar]RV[Phe(4-NH2)]VHPF-OH) | 8.41 | 1 | 15% | –
CNCC(=O)N[C@@H](CCCNC(=N)N)C(=O)N[C@H](C(=O)N[C@@H](Cc1ccc([N+]#N)cc1)C(=O)N[C@H](C(=O)N[C@@H](Cc1cnc[nH]1)C(=O)N1CCC[C@H]1C(=O)N[C@@H](Cc1ccc([N+]#N)cc1)C(=O)O)C(C)C)C(C)C (H-[Sar]RV[Phe(4-N2+)]VHP[Phe(4-N2+)]-OH) | 7.36 | 1 | 1.3% | –
CNCC(=O)N[C@@H](CCCNC(=N)N)C(=O)N[C@H](C(=O)N[C@@H](Cc1cc(I)c(N)c(I)c1)C(=O)N[C@H](C(=O)N[C@@H](Cc1cnc[nH]1)C(=O)N1CCC[C@H]1C(=O)N[C@@H](Cc1ccccc1)C(=O)O)C(C)C)C(C)C (H-[Sar]RV[Phe(3,5-I2,4-NH2)]VHPF-OH) | 7.68 | 1 | 2.7% | –
CNCC(=O)N[C@@H](CCCNC(=N)N)C(=O)N[C@H](C(=O)N[C@@H](Cc1ccc(O)cc1)C(=O)N[C@H](C(=O)N[C@@H](Cc1cnc[nH]1)C(=O)N1CCC[C@H]1C(=O)N[C@@H](Cc1ccccc1)C(=O)O)C(C)C)C(C)C (H-[Sar]RVYVHPF-OH) | 9.23 | 1 | – | –
CNCC(=O)N[C@@H](CCCNC(=N)N)C(=O)N[C@H](C(=O)N[C@@H](Cc1ccc([N+](=O)[O-])cc1)C(=O)N[C@H](C(=O)N[C@@H](Cc1cnc[nH]1)C(=O)N1CCC[C@H]1C(=O)N[C@@H](Cc1ccc([N+](=O)[O-])cc1)C(=O)O)C(C)C)C(C)C (H-[Sar]RV[Phe(4-NO2)]VHP[Phe(4-NO2)]-OH) | 6.02 | 0.5 | 0.06% | 759 nM
CNCC(=O)N[C@@H](CCCNC(=N)N)C(=O)N[C@H](C(=O)N[C@@H](Cc1ccc(N)cc1)C(=O)N[C@H](C(=O)N[C@@H](Cc1cnc[nH]1)C(=O)N1CCC[C@H]1C(=O)N[C@@H](Cc1ccc(N)cc1)C(=O)O)C(C)C)C(C)C (H-[Sar]RV[Phe(4-NH2)]VHP[Phe(4-NH2)]-OH) | 8.17 | 1 | 8.7% | –
CNCC(=O)N[C@@H](CCCNC(=N)N)C(=O)N[C@H](C(=O)N[C@@H](Cc1ccc([N+](=O)[O-])cc1)C(=O)N[C@H](C(=O)N[C@@H](Cc1cnc[nH]1)C(=O)N1CCC[C@H]1C(=O)N[C@@H](Cc1ccccc1)C(=O)O)C(C)C)C(C)C (H-[Sar]RV[Phe(4-NO2)]VHPF-OH) | – | 0 | 0% | –

More lines, main results first:

pD2 (Oryctolagus cuniculus [4]) | Structure (SMILES) | Intrinsic activity (Oryctolagus cuniculus [1]) | RBA (Oryctolagus cuniculus [2]) | Kb [3]
8.33 | CNCC(=O)N[C@@H](CCCNC(=N)N)C(=O)N[C@H](C(=O)N[C@@H](Cc1ccc(O)cc1)C(=O)N[C@H](C(=O)N[C@@H](Cc1cnc[nH]1)C(=O)N1CCC[C@H]1C(=O)N[C@@H](Cc1ccc([N+]#N)cc1)C(=O)O)C(C)C)C(C)C | 1 | 13% | –
8.8 | CNCC(=O)N[C@@H](CCCNC(=N)N)C(=O)N[C@H](C(=O)N[C@@H](Cc1ccc(O)cc1)C(=O)N[C@H](C(=O)N[C@@H](Cc1cnc[nH]1)C(=O)N1CCC[C@H]1C(=O)N[C@@H](Cc1ccc(N)cc1)C(=O)O)C(C)C)C(C)C | 1 | 37% | –
9.07 | CNCC(=O)N[C@@H](CCCNC(=N)N)C(=O)N[C@H](C(=O)N[C@@H](Cc1ccc(O)cc1)C(=O)N[C@H](C(=O)N[C@@H](Cc1cnc[nH]1)C(=O)N1CCC[C@H]1C(=O)N[C@@H](Cc1ccc([N+](=O)[O-])cc1)C(=O)O)C(C)C)C(C)C | 0.46 | 69% | 0.372 nM
6.65 | CNCC(=O)N[C@@H](CCCNC(=N)N)C(=O)N[C@H](C(=O)N[C@@H](Cc1ccc(N=[N+]=[N-])cc1)C(=O)N[C@H](C(=O)N[C@@H](Cc1cnc[nH]1)C(=O)N1CCC[C@H]1C(=O)N[C@@H](Cc1ccccc1)C(=O)O)C(C)C)C(C)C (H-[Sar]RV[Phe(4-N3)]VHPF-OH) | 0.75 | 0.26% | –
6.12 | CNCC(=O)N[C@@H](CCCNC(=N)N)C(=O)N[C@H](C(=O)N[C@@H](Cc1ccc(N=[N+]=[N-])cc1)C(=O)N[C@H](C(=O)N[C@@H](Cc1cnc[nH]1)C(=O)N1CCC[C@H]1C(=O)N[C@@H](Cc1ccc(N=[N+]=[N-])cc1)C(=O)O)C(C)C)C(C)C (H-[Sar]RV[Phe(4-N3)]VHP[Phe(4-N3)]-OH) | 0.8 | 0.07% | –
8.72 | CNCC(=O)N[C@@H](CCCNC(=N)N)C(=O)N[C@H](C(=O)N[C@@H](Cc1ccc(O)cc1)C(=O)N[C@H](C(=O)N[C@@H](Cc1cnc[nH]1)C(=O)N1CCC[C@H]1C(=O)N[C@@H](Cc1ccc(N=[N+]=[N-])cc1)C(=O)O)C(C)C)C(C)C | 1 | 31% | –
